Results: ChEMBL document CHEMBL2029325, “Fused piperidines as a novel class of potent and orally available transient receptor potential melastatin type 8 (TRPM8) antagonists” (J Med Chem, 2012)
≈ marks a conversion by molar mass, not a printed value. Calls of active or inactive are those of the source. The rule behind the calls is not given here.

Assays:
[1] = Intrinsic clearance in CD1 rat liver microsomes at 1 uM after 30 mins; type: ADME, Microsome; conditions: read-out: CLH
[2] = target: Transient receptor potential cation channel subfamily M member 8 (Rattus norvegicus, UniProt Q8R455); assay: Antagonist activity at rat TRPM8 expressed in CHO cells assessed as inhibition of icilin-induced Ca2+ influx incubated 2.5 mins prior icilin induction by flash luminometry; type: functional, cell-based
Transient receptor potential cation channel subfamily M member 8, sequence (Q8R455 whole entry): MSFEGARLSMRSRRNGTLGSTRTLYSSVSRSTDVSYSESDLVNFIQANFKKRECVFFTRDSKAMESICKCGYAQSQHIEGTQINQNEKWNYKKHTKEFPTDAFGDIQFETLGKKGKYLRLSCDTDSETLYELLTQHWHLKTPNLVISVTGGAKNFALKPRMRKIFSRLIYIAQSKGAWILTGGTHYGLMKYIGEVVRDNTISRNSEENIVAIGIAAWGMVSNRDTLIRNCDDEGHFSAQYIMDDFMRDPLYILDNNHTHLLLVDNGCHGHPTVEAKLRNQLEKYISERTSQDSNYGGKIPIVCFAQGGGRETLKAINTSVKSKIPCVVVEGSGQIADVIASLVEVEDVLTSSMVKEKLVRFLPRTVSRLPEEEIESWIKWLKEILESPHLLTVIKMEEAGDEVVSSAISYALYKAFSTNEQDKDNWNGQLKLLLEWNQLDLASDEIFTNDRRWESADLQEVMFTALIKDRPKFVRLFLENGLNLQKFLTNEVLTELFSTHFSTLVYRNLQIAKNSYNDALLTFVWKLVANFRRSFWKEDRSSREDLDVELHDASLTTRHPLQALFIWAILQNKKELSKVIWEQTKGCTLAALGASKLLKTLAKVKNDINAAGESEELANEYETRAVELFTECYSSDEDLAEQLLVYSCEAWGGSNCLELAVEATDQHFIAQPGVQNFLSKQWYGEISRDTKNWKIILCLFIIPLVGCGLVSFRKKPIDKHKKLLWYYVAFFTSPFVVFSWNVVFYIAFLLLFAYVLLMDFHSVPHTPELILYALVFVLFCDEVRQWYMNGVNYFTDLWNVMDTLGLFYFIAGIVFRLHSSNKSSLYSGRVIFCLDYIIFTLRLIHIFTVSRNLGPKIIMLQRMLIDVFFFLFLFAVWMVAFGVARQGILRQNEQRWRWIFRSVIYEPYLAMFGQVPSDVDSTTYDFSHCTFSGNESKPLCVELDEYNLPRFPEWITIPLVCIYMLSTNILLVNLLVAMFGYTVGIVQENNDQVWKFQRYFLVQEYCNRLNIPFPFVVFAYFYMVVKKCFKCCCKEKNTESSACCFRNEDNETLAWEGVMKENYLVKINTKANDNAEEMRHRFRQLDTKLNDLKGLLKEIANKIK
Summary of the method: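 CHO cells stably expressing rat TRPM8 under a tetracycline-inducible T-REx system, co-transfected with aequorin. Seeded 24 h before assay; expression induced with 0.5 μg/mL tetracycline. Luminescence was read on a CCD-camera luminometer.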

[3] = AUC (infinity) in Sprague-Dawley rat at 2 mg/kg, iv by LC-MS/MS analysis; type: ADME, organism-based; set-up: time infinity, dose 2 mg/kg, route intravenous; conditions: plasma
Summary of the method: (§1)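 Fed male Sprague–Dawley rats, n = 3, given 2 mg/kg iv in DMSO. Measured by LC/MS/MS; noncompartmental analysis; mean(SD).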

[4] = Volume of distribution at steady state in Sprague-Dawley rat at 2 mg/kg, iv by LC-MS/MS analysis; type: ADME, organism-based; set-up: dose 2 mg/kg, route intravenous; conditions: in vivo, read-out: Vdss; summary of the method: as §1
[5] = test system: Rattus norvegicus; assay: Antinociceptive activity in Sprague-Dawley rat assessed as inhibition of icilin-induced wet-dog shakes at 100 mg/kg, po administered 90 mins prior icilin challenge measured for 30 mins; type: functional, organism-based; set-up: dose 100 mg/kg
Summary of the method: (§2)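 Male Sprague–Dawley rats (220–300 g, n = 5–13/treatment) were habituated 30 min to the room, then 20 min to an observation cylinder, kept out of sight of other rats. Compound or vehicle (5% Tween 80/Oraplus) given po 90 min before icilin (0.5 mg/kg ip in 100% PEG 400). Wet-dog shakes counted for 30 min afterwards.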

[6] = test system: Plasma; assay: Plasma concentration in Sprague-Dawley rat at 100 mg/kg, po; type: ADME, organism-based; set-up: dose 100 mg/kg, route oral; conditions: in vivo
Summary of the method: (§3)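 Male Sprague–Dawley rats (n = 8 per group) dosed po in 5% Tween 80/Oraplus 90 min before icilin challenge in the wet-dog-shake study. Plasma collected 2 h after oral dosing.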

[7] = Cmax in Sprague-Dawley rat at 10 mg/kg, po by LC-MS/MS analysis; type: ADME, organism-based; set-up: dose 10 mg/kg, route oral; conditions: in vivo
Summary of the method: (§4)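 Fasted male Sprague–Dawley rats, n = 3, given 10 mg/kg by oral gavage as a suspension in 5% Tween 80/Oraplus. Plasma taken predose and at 0.25, 0.5, 1, 2, 4, 6, 8, 12 and 16 h. Measured by LC/MS/MS; noncompartmental analysis; mean(SD).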

[8] = Oral bioavailability in Sprague-Dawley rat at 10 mg/kg by LC-MS/MS analysis; type: ADME, organism-based; conditions: in vivo; summary of the method: as §4
[9] = AUC (infinity) in Sprague-Dawley rat at 10 mg/kg, po by LC-MS/MS analysis; type: ADME, organism-based; set-up: time infinity, dose 10 mg/kg, route oral; conditions: plasma; summary of the method: as §4
[10] = test system: Rattus norvegicus; assay: Antinociceptive activity in Sprague-Dawley rat assessed as inhibition of icilin-induced wet-dog shakes at 3 mg/kg, po administered 90 mins prior icilin challenge measured for 30 mins; type: functional; summary of the method: as §2
[11] = test system: Rattus norvegicus; assay: Antinociceptive activity in po dosed Sprague-Dawley rat assessed as inhibition of icilin-induced wet-dog shakes administered 90 mins prior icilin challenge measured for 30 mins; type: functional, organism-based; summary of the method: as §2
[12] = test system: Plasma; assay: Plasma concentration in Sprague-Dawley rat at 30 mg/kg, po; type: ADME, organism-based; set-up: dose 30 mg/kg, route oral; conditions: in vivo; summary of the method: as §3
[13] = test system: Rattus norvegicus; assay: Antinociceptive activity in Sprague-Dawley rat assessed as inhibition of icilin-induced wet-dog shakes at 30 mg/kg, po administered 90 mins prior icilin challenge measured for 30 mins; type: functional; summary of the method: as §2

| SMILES | microsomal CLint at 1 µM [1] [µL/min/mg] | IC50 [2] [nM] | further results |
| --- | --- | --- | --- |
| O=C(Nc1ccccc1)N1CCc2sccc2C1c1ccc(Cl)cc1 (centres undefined) | > 399 | 560 |  |
| O=C(Cc1ccc(F)cc1)N1CCc2sccc2C1c1ccc(C(F)(F)F)cc1 (centres undefined) | > 399 | 890 |  |
| O=C(Nc1ccccc1)N1CCc2sccc2C1c1ccccc1C(F)(F)F (centres undefined) | > 399 | 240 |  |
| O=C(Nc1ccc(F)cc1)N1CCc2cccc(F)c2C1c1ccc(C(F)(F)F)cc1 (centres undefined) | 43 | 790 |  |
| O=C(Nc1ccc(F)cc1)N1CCc2c(F)cccc2C1c1ccc(C(F)(F)F)cc1 (centres undefined) | 48 | 100 |  |
| CCCC1c2ccsc2CCN1C(=O)Nc1ccc(Cl)cc1 (centres undefined) | > 399 | 1390 |  |
| O=C(Nc1ccccc1)N1CCc2sccc2C1c1cccc(F)c1 (centres undefined) | > 399 | 1320 |  |
| FC(F)(F)c1ccc(C2NCCc3sccc32)cc1 (centres undefined) | > 399 | > 20000 |  |
| O=C(Nc1ccccc1)N1CCc2sccc2C1c1ccc(F)cc1 (centres undefined) | > 399 | 1840 |  |
| O=C(Nc1ccccc1)N1CCc2sccc2C1c1ccccc1F (centres undefined) | > 399 | 2270 |  |
| O=C(Nc1ccccc1F)N1CCc2sccc2C1c1ccc(C(F)(F)F)cc1 (centres undefined) | 342 | 600 |  |
| O=C(Nc1ccc(F)cc1)N1CCc2sccc2C1c1ccc(C(F)(F)F)cc1 (centres undefined) | 178 | 340 |  |
| O=C(Nc1ccc(F)cc1)N1CCCCC1c1ccc(C(F)(F)F)cc1 (centres undefined) | 285 | 2660 |  |
| O=C(Nc1ccc(F)cc1)N1CCc2nc[nH]c2C1c1ccc(C(F)(F)F)cc1 (centres undefined) | 23 | 1430 |  |
| COc1ccc(NC(=O)N2CCc3sccc3C2c2ccc(C(F)(F)F)cc2)cc1 (centres undefined) | 203 | 2320 |  |
| O=C(Nc1ccc(F)cc1)N1CCc2ccoc2C1c1ccc(C(F)(F)F)cc1 (centres undefined) | 164 | 230 |  |
| O=C(c1ccccc1F)N1CCc2sccc2C1c1ccc(C(F)(F)F)cc1 (centres undefined) | > 399 | 510 |  |
| FC(F)(F)c1ccc(C2c3ccsc3CCN2Cc2ccccc2)cc1 (centres undefined) | > 399 | > 20000 |  |
| O=C(Nc1ccc(F)cc1)N1CCc2scnc2C1c1ccc(C(F)(F)F)cc1 (centres undefined) | 110 | 93 |  |
| CC(C)NC(=O)N1CCc2sccc2C1c1ccc(C(F)(F)F)cc1 (centres undefined) | > 399 | 550 |  |
| O=C(Nc1ccc(F)cc1)N1CCc2ccsc2C1c1ccc(C(F)(F)F)cc1 (centres undefined) | 206 | 150 |  |
| O=C(N1CCOCC1)N1CCc2sccc2C1c1ccc(C(F)(F)F)cc1 (centres undefined) | > 399 | > 20000 |  |
| O=C(Nc1ccccc1)N1CCc2sccc2C1c1ccccc1 (centres undefined) | > 399 | 1690 |  |
| O=C(Nc1ccc(F)cc1)N1CCc2occc2C1c1ccc(C(F)(F)F)cc1 (centres undefined) | 109 | 260 |  |

| SMILES | microsomal CLint at 1 µM [1] [µL/min/mg] | IC50 [2] [nM] | further results |
| --- | --- | --- | --- |
| O=C(Nc1cccc(F)c1)N1CCc2sccc2C1c1ccc(C(F)(F)F)cc1 (centres undefined) | 278 | 780 |  |
| CCCC1c2ccsc2CCN1C(=O)Nc1ccccc1 (centres undefined) | > 399 | 293 |  |
| O=C(Nc1ccccc1)N1CCc2sccc2C1c1ccccc1Cl (centres undefined) | > 399 | 140 |  |
| O=C(Nc1ccc(F)cc1)N1CCc2cc(F)ccc2C1c1ccc(C(F)(F)F)cc1 (centres undefined) | 40 | 302 |  |
| CC(C)C(=O)N1CCc2sccc2C1c1ccc(C(F)(F)F)cc1 (centres undefined) | > 399 | 1260 |  |
| O=C(NC1CC1)N1CCc2sccc2C1c1ccc(C(F)(F)F)cc1 (centres undefined) | > 399 | 1210 |  |
| O=C(Nc1ccc(F)cc1)N1CCc2ccccc2[C@@H]1c1ccc(C(F)(F)F)cc1 |  |  | AUC(0-inf) [3]: 347 ng·h/mL; Vd [4]: 15.8 L/kg; inhibition [5]: inactive; Cp [6]: 521 ng/mL |
| O=C(c1ccc(F)cc1)N1CCc2sccc2C1c1ccc(C(F)(F)F)cc1 (centres undefined) | 248 | > 20000 |  |
| O=C(Nc1ccc(F)cc1)N1CCCc2ccccc2C1c1ccc(C(F)(F)F)cc1 (centres undefined) | 146 | > 20000 |  |
| O=C(Nc1ccccc1)N1CCc2sccc2C1c1cccc(Cl)c1 (centres undefined) | > 399 | 2890 |  |
| O=C(c1cccc(F)c1)N1CCc2sccc2C1c1ccc(C(F)(F)F)cc1 (centres undefined) | > 399 | > 20000 |  |
| O=C(Nc1ccc(F)cc1)N1CCc2ccccc2[C@H]1c1ccc(C(F)(F)F)cc1 |  |  | Cmax [7]: 265 ng/mL; AUC(0-inf) [3]: 763 ng·h/mL; Vd [4]: 15.3 L/kg; bioavailability [8]: 57%; AUC(0-inf) [9]: 1750 ng·h/mL; inhibition in vivo at 3 mg/kg [10]: 30%; EC50 [11]: 0.209 µg/mL (≈ 0.504 µM); inhibition [11]: Dose-dependent effect; Cp [12]: 460 ng/mL; inhibition in vivo at 30 mg/kg [13]: > 80% |
| O=C(Nc1ccc(F)cc1)N1CCc2ccc(F)cc2C1c1ccc(C(F)(F)F)cc1 (centres undefined) | 34 | 190 |  |
| O=C(Nc1ccc(Cl)cc1)N1CCc2sccc2C1c1ccc(C(F)(F)F)cc1 (centres undefined) | 162 | 1630 |  |
| CC(C)N1CCc2sccc2C1c1ccc(C(F)(F)F)cc1 (centres undefined) | < 14 | > 20000 |  |
| O=C(Nc1ccccc1)N1CCc2sccc2C1c1ccc(C(F)(F)F)cc1 (centres undefined) | 211 | 290 |  |
| CC(C)CN1CCc2sccc2C1c1ccc(C(F)(F)F)cc1 (centres undefined) |  | > 20000 |  |
| CC1c2ccsc2CCN1C(=O)Nc1ccccc1 (centres undefined) |  | 6800 |  |
| Cn1cnc2c1CCN(C(=O)Nc1ccc(F)cc1)C2c1ccc(C(F)(F)F)cc1 (centres undefined) | 36 | 260 |  |
| O=C(Nc1ccc(F)cc1)N1Cc2ccccc2C1c1ccc(C(F)(F)F)cc1 (centres undefined) | 64 | 340 |  |
| O=C(Nc1ccccc1)N1CCc2sccc2C1 | 180 | > 20000 |  |
| O=C(Nc1ccccc1)N1CCc2sccc2C1C1CC1 (centres undefined) | > 399 | 5570 |  |
| O=C(Nc1ccccc1)N1CCc2sccc2C1c1cccc(C(F)(F)F)c1 (centres undefined) | > 399 | 1830 |  |
| O=C(Nc1ccc(F)cc1)N1CCn2cccc2C1c1ccc(C(F)(F)F)cc1 (centres undefined) | 123 | 180 |  |
